In ChEMBL document CHEMBL4513216, “Probing the Open Global Health Chemical Diversity Library for Multistage-Active Starting Points for Next-Generation Antimalarials” (ACS Infect Dis, 2020):

Assay: Toxicity liver stage against HepG2, at 10uM
Type: cell-based
Design: test concentration 10 uM, cell line HepG2-A16-CD81EGFP
Conditions: human, HepG2-A16-CD81EGFP cells; read-out: INHIBITION
Procedure, shortened: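 Uninfected HepG2-A16-CD81EGFP cells, 3 × 10^3 per well, 1536-well, plated on prespotted compound at 10 μM final, parasite-free screening media added to match infected plates; puromycin 10 μM positive, DMSO 0.5% negative; run in parallel with 48 h PbLuc assay at 37 °C, 5% CO2; viability by CellTiter-Glo luminescence, normalized to controls.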

| SMILES | cytotoxicity at 10 µM [%] |
| --- | --- |
| CC[C@H]1CN2CC[C@H]1C[C@@H]2CNC(=O)Nc1cc(OC)cc(OC)c1 | 3.39 |
| CCN1CC(CN2CCOCC2)Oc2ncccc2C1=O (stereo unspecified) | -1.1 |
| COc1cc(C2CC(=O)Oc3cc(C)[nH]c(=O)c32)ccc1O (stereo unspecified) | -8.64 |
| CC(=O)CSc1sc2c(O)cc(=O)[nH]c2c1C(N)=O | -3.48 |
| COCCNC(=O)c1ccc2ccc(N(C)CC3CC3)n2c1 | 0.375 |
| CC(C)n1nc(CNc2ncccn2)c2c1CN(S(C)(=O)=O)CC2 | -138 |
| CN(C)C(=O)CNC(=O)c1cc2c(s1)CCN2S(C)(=O)=O | 0.793 |
| O=C(NCc1cccnc1)c1nc2c(s1)CCCN2c1ncccn1 | 8.44 |
| COCCN1C(=O)C[C@H]2[C@H]1CCN2C(=O)c1ccc[nH]1 | 5.89 |
| COCC1CN(C(=O)Cc2cccs2)Cc2nnn(C)c21 (stereo unspecified) | 4.99 |
| c1cncc(N2CCOC3(CCCN(c4nncs4)C3)C2)c1 (stereo unspecified) | 6.56 |
| Cc1noc(C2CCCCN2C(=O)NCc2ccco2)n1 (stereo unspecified) | 0.986 |
| Cc1ccnc(OCC(=O)N2CCC(C(N)=O)CC2)n1 | -17.7 |
| CC1CCN(C(=O)c2cc(NC(=O)c3ccccc3)n(C)n2)CC1 | 5.17 |
| Cn1nc(C(=O)N2CCCCCC2)cc1NC(=O)c1ccccc1 | -0.942 |
| Cc1ncc2c(n1)CCCC2NC(=O)c1cnn(Cc2ccccc2)c1 (stereo unspecified) | -4.49 |
| Cc1ncsc1C(=O)N1CCc2nnc(C3CCCCN3C)n2CC1 (stereo unspecified) | 3.3 |
| Cc1nc2cc(-c3nccn3C)nn2c(N2CCCC2)c1C | 4.53 |
| CC1(c2[nH]ncc2C(N)=O)CCN(c2ncccn2)CC1 | 0.462 |
| OCC(CO)N1CCCC(Cc2cnc(Nc3ccccn3)cn2)C1 (stereo unspecified) | -5.97 |
| COCCC(=O)N1Cc2ccccc2OC2(CCOCC2)C1 | -2.53 |
| O=C(Cc1cccs1)N1CCCCC1c1ccn2ccnc2n1 (stereo unspecified) | -6.58 |
| CC(C)(N)C(=O)N1CCCC1c1cncc(Oc2ccccc2)n1 (stereo unspecified) | -6.02 |

| SMILES | cytotoxicity at 10 µM [%] |
| --- | --- |
| Cc1cccc(CC2COCCN(Cc3nccn3C)C2)n1 (stereo unspecified) | 1.61 |
| CN1CCC(c2cc(C(F)(F)F)n3ccnc3n2)CC1 | -9.6 |
| CCS(=O)(=O)N1CCC(c2cc3n(n2)[C@@H](C(F)(F)F)C[C@@H](C)N3)CC1 | 0.436 |
| O=C(Cc1c[nH]c2ncccc12)NCC(O)c1ccccc1F (stereo unspecified) | -3.43 |
| Cc1cnn(CC2CN(CC(=O)Nc3c(C)nn(C)c3C)CCO2)c1 (stereo unspecified) | 1.08 |
| CCOC(C)c1nccn1Cc1cc(C)on1 (stereo unspecified) | 8.41 |
| O=C(NCCc1cc(F)ccc1F)NC(CO)c1ccccc1 (stereo unspecified) | 8.78 |
| COC(=O)c1oc(CNC(C)(C)c2ccc3c(c2)OCO3)cc1C | 4.47 |
| CCCNC(=O)NCc1nc(C)c(C)o1 | 5.19 |
| CC1CN(C(=O)C2(c3ccc(F)cc3F)CCOCC2)CCO1 (stereo unspecified) | -4.84 |
| Cc1ccc(-n2cnnn2)cc1NCC(=O)Nc1cc(F)ccc1F | 6.23 |
| CS(=O)(=O)Nc1cccc(CNC(=O)CCNC(=O)c2cccs2)c1 | 0.466 |
| Cc1cc(C(=O)N(CC2CCCO2)c2ccncc2)c(C)o1 (stereo unspecified) | -8.97 |
| CCn1cnnc1C1CCN(C(=O)c2ccc3ccccc3n2)CC1 | 6.13 |
| O=C(NCCC1CCN(CC(F)(F)F)CC1)C1CCCO1 (stereo unspecified) | 5.48 |
| CC1(C)CN(CC(F)(F)F)CCN1CC(=O)NC1CCCC1 | 10.4 |
| Cc1cc(C(=O)CN2CCN(c3ncccn3)CC2)c(C)n1C(C)C | 9.71 |
| O=C(Cc1ccccc1O)NC1CCCN(c2ccccc2F)C1=O (stereo unspecified) | -13.7 |
| O=C(NCCn1cnnc1C1CC1)c1c(O)cc(F)cc1F | -1.88 |
| CCNC(=O)C1CCCN(c2ccc(C#N)cc2C(F)(F)F)C1 (stereo unspecified) | 1.28 |
| CCSc1cncc(N2CCC(NC(=O)C3CCCCC3)CC2)n1 | 16.8 |
| Cc1ccccc1CN1CCC(NCC2CNc3ccnn3C2)CC1 (stereo unspecified) | 0.0194 |
| N#Cc1ccc(CNC(=O)NC2CCN(CC(F)F)CC2)cc1 | -6.96 |

| SMILES | cytotoxicity at 10 µM [%] |
| --- | --- |
| Cc1nc2ccccn2c1CN(Cc1cccnc1)CC1CCCO1 (stereo unspecified) | -7.1 |
| Cc1cc(C)n(C2CCCN(C(=O)c3cccc4[nH]ncc34)C2)n1 (stereo unspecified) | 6.22 |
| CCS(=O)(=O)N1C[C@H]2CC[C@@]3(N=C(C)N(CC(C)C)C3=O)[C@H]2C1 | -85 |
| Cc1noc(-c2ccc(N(C)Cc3ccncn3)nc2)n1 | 1.11 |
| Cc1cc(-c2cccc3c2CCNC3)cnc1-n1cnnc1 | -0.972 |
| Cc1cc(C2CCC2)nc(N2CCC3(CC2)OCCCC3O)n1 (stereo unspecified) | 4.28 |
| Cc1ccc(C2(O)CCN(Cc3nc(C)n4ccccc34)CC2)nc1 | 3.43 |
| Cc1ccsc1C(=O)N1CCC(c2nccn2Cc2ccncc2)CC1 | 0.535 |
| Cn1ccnc1CN1C[C@@H](CN2CCCCC2)[C@@H](CO)C1 | 11.7 |
| O=C(NC[C@H]1CCCN1)c1cc(COc2cccc(C(F)(F)F)c2)[nH]n1 | -7.59 |
| CCc1cnc(N2CCCOC(CN3CCCC3)C2)nc1 (stereo unspecified) | -5.77 |
| CCC(C)NC(=O)NCc1cc2n(n1)CCCN(C1CCCCC1)C2 (stereo unspecified) | 3.11 |
| CCc1nccc(CN2CCCC(c3nn(C)c(=O)n3CC)C2)n1 (stereo unspecified) | -3.69 |
| Cc1noc([C@@H]2CCCN2C(=O)C2CCN(C(=O)C3CCC3)CC2)n1 | -14.4 |
| CN(Cc1ccccc1)C1(C(=O)O)Cc2ccccc2C1 | 1.04 |
| CC(Cn1cncn1)NCc1nncn1C1CCCCC1 (stereo unspecified) | -10.4 |
| CCCSc1ncc(Cl)c(C(=O)NC(CCSC)C(=O)O)n1 (stereo unspecified) | -6.44 |
| Cc1cc(-n2cnnn2)n2ncnc2n1 | -5.66 |
| CCn1ncc(NC(=O)c2cc(C3CC3)nc3c2c(C)nn3C)c1C | -3.32 |
| CCOC1CCN(C(=O)CN(C)c2cnccn2)CC1 | -6.07 |
| Cc1nnc2n1CCN(Cc1csc(-c3ncccn3)n1)C2 | -38.1 |
| O=C(c1ccc(-n2cnnn2)cc1)N1CCCC(n2ccnc2)C1 (stereo unspecified) | -24.7 |
| Cc1cnn(CC2CCCN2C(=O)c2cccc(S(C)(=O)=O)c2)c1 (stereo unspecified) | -10.3 |

| SMILES | cytotoxicity at 10 µM [%] |
| --- | --- |
| CCN(Cc1ccc2c(c1)OCO2)C(=O)NC(C)Cn1ccnc1 (stereo unspecified) | -13.2 |
| CC(C)(C)c1noc(CCC(=O)NCC2CCS(=O)(=O)C2)n1 (stereo unspecified) | -18.1 |
| CN(C)c1ncccc1CNc1cc(N2CCCC2CO)ncn1 (stereo unspecified) | -8.48 |
| CN(Cc1nnc2n1CCC2)C(=O)c1ccc2c(c1)CCO2 | -9.33 |
| CCCS(=O)(=O)NC(C)C(=O)NCc1ccc(N2CCN(C)CC2)nc1 (stereo unspecified) | -20.9 |
| COc1ccccc1CC(=O)N1CCCC1Cn1nc(C)cc1C (stereo unspecified) | -9.37 |
| N#Cc1cccc(CNC(=O)Nc2cccnc2N2CCCC2)c1 | -15.5 |
| Cc1nc(C)n(C2CCCN(C(=O)Cc3csc(C(C)C)n3)C2)n1 (stereo unspecified) | -15.8 |
| COC(=O)C(NC(=O)COC1CCCC1)c1cc(F)ccc1F (stereo unspecified) | -9.06 |
| COCCCNC(=O)CN(C)C(=O)c1cc(C)ccc1N(C)C(C)C | -4.84 |
| Cc1cnn(CC2CN(Cc3nccn3C)CCO2)c1 (stereo unspecified) | -2.06 |
| CC(=O)Nc1nc(CN2CCn3c(nnc3C3CC3)C2)cs1 | -7.91 |
| Cc1nnc(CN2CCC(N(C)Cc3nnc(C4CC4)n3C)C2)o1 (stereo unspecified) | -5.36 |
| CC(C(=O)N1CCCN(c2ccc(C#N)cc2)CC1)n1ccnc1 (stereo unspecified) | -9.75 |
| COc1c(CNCc2ccc(N(C)C)nc2)c(C(C)C)nn1C | -9.75 |
| Cc1cc(C)c(CNC(=O)NCCOc2ccc3c(c2)CCC3)c(=O)[nH]1 | -23.3 |
| CC(C)c1ccc(C(C)NC(=O)N2CCC(n3cncn3)CC2)cc1 (stereo unspecified) | -6.18 |
| Cc1nc(CSCCC(=O)NCc2cccnc2N(C)C)cs1 | -9.19 |
| Cc1cc(C)n(C2CN(CC(O)COc3ccc(F)cc3)C2)n1 (stereo unspecified) | -10.5 |
| Cc1nnc2n1CCN(C(=O)COCCOc1ccccc1)C2 | 0.529 |
| CCN(Cc1cccc(Cl)c1)Cn1nc(C)c2c(C)onc2c1=O | -13 |
| O=C(c1ccc(-n2cccn2)nc1)N1CCCN(c2cccnn2)CC1 | 0.65 |
| O=C(NCCNc1ccc(C(F)(F)F)cn1)c1cncc(Br)c1 | 2.24 |

| SMILES | cytotoxicity at 10 µM [%] |
| --- | --- |
| O=C(CCc1nccs1)N1CCN(c2ncccn2)CC1 | -0.313 |
| C[C@@H](NC(=O)c1cnccn1)c1c(-c2ccc(Cl)cc2)noc1C(=O)O | 4.26 |
| Cc1cc(CN2C[C@H](N3CCOCC3)[C@@H]3OCCC[C@@H]32)oc1C | -139 |
| Cc1ccc2c(n1)N(C)CCN(CCN1CCCC1)C2 | -8.84 |
| COCC1c2c(cnn2C)CCN1Cc1cccc(C)c1 (stereo unspecified) | 0.951 |
| c1cnn(CCCO[C@@H]2CC[C@H]3[C@H]2OCCN3CC2CCOCC2)c1 | 7.77 |
| CN1CCC2(C=C(C(=O)N3CCCC3)c3ccccc32)CC1 | 1.97 |
| O=C(Cc1cccnc1)N1CCC2(CCN(CC3CCCCC3)C2)CC1 | -1.28 |
| COCCN1CCCC12CCN(Cc1cccnc1OC)CC2 | 15.4 |
| CN1Cc2cnn(CC3CCCC3)c2C(COCC2CC2)C1 (stereo unspecified) | -1.6 |
| c1cncc(O[C@H]2CC[C@H]3[C@H]2OCCN3C2CCC2)c1 | -6.69 |
| Cc1cc(CCC(=O)N(C)C)nc(C2CCCCN2)n1 (stereo unspecified) | -2.39 |
| Cn1cc(N2CCC3(CCN(Cc4nccs4)C3)C2=O)cn1 (stereo unspecified) | 3.76 |
| Cc1noc(C)c1CN1CCc2ncc(Cn3cccn3)n2CC1 | 2.65 |
| COCCN1CCC2(CC1)CN(C(=O)N(C)C)c1ccc(C)cc12 | 7.74 |
| CNC(=O)[C@H]1C[C@@H]2CCN(Cc3nccs3)C[C@H]2O1 | -75.9 |
| Cc1noc(C)c1CN1C[C@@H]2C[C@H](C(=O)NCC3CC3)N(C)[C@@H]2C1 | -1.24 |
| COc1ccc(CN2C[C@@H]3OCCN(CCN(C)C)[C@@H]3C2)cc1 | -86.9 |
| CC(C)[C@H](N)CC(=O)Nc1nc(-c2cnc(N3CCOCC3)nc2)cs1 | -9.8 |
